Data reported in ChEMBL document CHEMBL3414481, “Discovery of highly selective brain-penetrant vasopressin 1a antagonists for the potential treatment of autism via a chemogenomic and scaffold hopping approach” (J Med Chem, 2015).
In brackets after ≈: the same amount, converted by molar mass.

Assays:
Vasopressin V1a receptor [1] = molecular target: Vasopressin V1a receptor (Mus musculus, UniProt Q62463); test: Displacement of [3H]-vasopressin from mouse vasopressin 1a receptor expressed in HEK293 cell membranes after 1 hr by scintillation proximity assay
Vasopressin V1a receptor (Mus musculus, UniProt Q62463), sequence (Q62463 whole entry): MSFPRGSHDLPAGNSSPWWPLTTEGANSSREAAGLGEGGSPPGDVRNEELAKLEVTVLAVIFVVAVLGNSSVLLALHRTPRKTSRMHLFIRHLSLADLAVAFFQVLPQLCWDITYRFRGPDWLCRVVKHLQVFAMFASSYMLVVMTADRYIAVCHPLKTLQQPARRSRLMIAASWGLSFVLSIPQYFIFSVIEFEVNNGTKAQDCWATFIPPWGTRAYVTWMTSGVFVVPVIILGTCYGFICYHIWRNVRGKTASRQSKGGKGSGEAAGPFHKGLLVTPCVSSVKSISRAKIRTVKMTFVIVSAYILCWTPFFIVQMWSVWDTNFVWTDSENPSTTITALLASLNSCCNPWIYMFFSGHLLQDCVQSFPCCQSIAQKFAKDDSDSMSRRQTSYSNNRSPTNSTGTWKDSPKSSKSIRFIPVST
How it was run: (§1)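 Radioligand competition binding; affinity reported as Ki.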

Vasopressin V1a receptor [2] = molecular target: T1, Vasopressin V1a receptor (Homo sapiens, UniProt P37288); test: Displacement of [3H]-vasopressin from human vasopressin 1a receptor expressed in HEK293 cell membranes after 1 hr by scintillation proximity assay; how it was run: as §1
Target sequence in this assay (P37288 whole entry): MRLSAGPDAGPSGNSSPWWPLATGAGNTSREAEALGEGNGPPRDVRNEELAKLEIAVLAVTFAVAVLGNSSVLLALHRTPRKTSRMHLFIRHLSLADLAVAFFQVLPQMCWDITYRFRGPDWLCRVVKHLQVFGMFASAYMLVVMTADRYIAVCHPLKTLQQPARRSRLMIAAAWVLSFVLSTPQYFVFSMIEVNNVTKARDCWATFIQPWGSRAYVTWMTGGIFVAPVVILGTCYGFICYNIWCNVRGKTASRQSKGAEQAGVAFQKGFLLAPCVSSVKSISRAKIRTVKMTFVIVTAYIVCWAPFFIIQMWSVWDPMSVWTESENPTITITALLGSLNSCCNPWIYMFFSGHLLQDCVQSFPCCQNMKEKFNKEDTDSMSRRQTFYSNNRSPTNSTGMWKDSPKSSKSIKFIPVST

Vasopressin V1a receptor [3] = molecular target: T1, Vasopressin V1a receptor; test: Antagonist activity at human vasopressin 1a receptor expressed in CHO cells assessed as inhibition of vasopressin-induced calcium flux preincubated for 20 mins followed by vasopressin induction measured for 5 mins by FLIPR assay; type: functional, cell-based
How it was run: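 Functional antagonist calcium-flux read-out; value reported as apparent affinity (Kb).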
Target sequence in this assay (P37288 whole entry, looked up): as the sequence (P37288 whole entry) above

Vasopressin V1b receptor = molecular target: T2, Vasopressin V1b receptor (Homo sapiens, UniProt P47901); test: Displacement of [3H]-vasopressin from human vasopressin 1b receptor after 1 hr by scintillation proximity assay
T2 sequence (P47901 whole entry): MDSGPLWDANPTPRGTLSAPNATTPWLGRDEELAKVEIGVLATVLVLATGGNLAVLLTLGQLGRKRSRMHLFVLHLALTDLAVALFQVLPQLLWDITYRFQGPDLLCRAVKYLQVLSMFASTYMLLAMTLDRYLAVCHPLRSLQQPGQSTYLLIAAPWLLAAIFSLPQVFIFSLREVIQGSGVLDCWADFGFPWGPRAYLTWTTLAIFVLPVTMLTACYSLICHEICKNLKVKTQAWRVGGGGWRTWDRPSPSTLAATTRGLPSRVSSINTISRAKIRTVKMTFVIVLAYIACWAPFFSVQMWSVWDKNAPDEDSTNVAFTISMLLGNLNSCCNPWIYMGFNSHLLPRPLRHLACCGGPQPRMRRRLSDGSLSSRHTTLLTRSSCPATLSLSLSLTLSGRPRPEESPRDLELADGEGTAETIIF

Oxytocin receptor = molecular target: T3, Oxytocin receptor (Homo sapiens, UniProt P30559); test: Displacement of [3H]-oxytocin from human oxytocin receptor expressed in HEK cell membranes after 1 hr by scintillation proximity assay; parameters: species or system HEK293
T3 sequence (P30559 whole entry): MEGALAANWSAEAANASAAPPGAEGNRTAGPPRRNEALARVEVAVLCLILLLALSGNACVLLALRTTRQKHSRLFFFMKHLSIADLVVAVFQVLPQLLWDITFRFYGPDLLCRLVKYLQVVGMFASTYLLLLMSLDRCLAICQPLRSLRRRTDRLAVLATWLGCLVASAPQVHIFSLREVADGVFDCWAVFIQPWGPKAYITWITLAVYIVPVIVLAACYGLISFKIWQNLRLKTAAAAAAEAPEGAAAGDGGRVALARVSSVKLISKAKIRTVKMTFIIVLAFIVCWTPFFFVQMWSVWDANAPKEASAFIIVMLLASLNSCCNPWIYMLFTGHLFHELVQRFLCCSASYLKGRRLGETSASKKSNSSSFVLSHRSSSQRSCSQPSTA

[4] = Octanol-buffer partition co-efficient, log D of the compound after 24 hrs by high-throughput shake-flask method; type: physicochemical
[5] = Solubility of the compound in phosphate buffer at pH 6.5 incubated for 1 hr with stirring followed by 2 hrs of shaking by Lysa assay; type: physicochemical
Vasopressin V2 receptor = Vasopressin V2 receptor (Homo sapiens, UniProt P30518); test: Displacement of [3H]-vasopressin from human vasopressin V2 receptor expressed in HEK293 cell membranes after 1 hr by scintillation proximity assay
Vasopressin V2 receptor, sequence (P30518 whole entry): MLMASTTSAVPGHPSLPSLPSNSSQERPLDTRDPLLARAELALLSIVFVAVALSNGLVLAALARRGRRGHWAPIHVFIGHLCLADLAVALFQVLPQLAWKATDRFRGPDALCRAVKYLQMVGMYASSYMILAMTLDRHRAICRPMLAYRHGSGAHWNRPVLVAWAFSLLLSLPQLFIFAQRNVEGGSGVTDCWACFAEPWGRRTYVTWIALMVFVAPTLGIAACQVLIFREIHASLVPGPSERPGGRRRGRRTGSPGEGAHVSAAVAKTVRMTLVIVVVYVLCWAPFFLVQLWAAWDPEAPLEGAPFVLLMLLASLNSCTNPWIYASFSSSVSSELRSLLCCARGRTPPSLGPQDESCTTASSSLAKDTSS

[6] = Ratio of drug level in brain to plasma in mouse at 10 mg/kg, po; type: ADME, organism-based; parameters: dose 10 mg/kg, route oral; conditions: read-out: BPR
Homo sapiens [7] = species on record: Homo sapiens; test: Selectivity ratio of Ki for human vasopressin V2 receptor to Ki for human vasopressin 1a receptor
How it was run: (§2)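 Ratio of the Ki at hV2 or hOTR to the hV1a Ki. Each Ki came from a radioligand competition binding assay.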

[8] = Activity at human P-gp assessed as drug transport; type: ADME
[9] = Volume of distribution at steady state in mouse at 2 mg/kg, iv; type: ADME, organism-based; parameters: dose 2 mg/kg, route intravenous; conditions: in vivo, read-out: Vdss
Homo sapiens [10] = species on record: Homo sapiens; test: Selectivity ratio of Ki for human oxytocin receptor to Ki for human vasopressin 1a receptor; how it was run: as §2
[11] = Clearance in mouse at 2 mg/kg, iv; type: ADME, organism-based; parameters: dose 2 mg/kg, route intravenous; conditions: in vivo
Mus musculus [12] = test: Inhibition of arginine vasopressin-induced scratching in ip dosed NMRI mouse administered 30 mins prior to arginine vasopressin challenge measured for 5 mins; type: functional, organism-based
How it was run: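 Mice received the compound i.p. at 0.3, 1, 3, 10 or 30 mg/kg or vehicle before centrally given AVP. AVP-induced scratching was scored and expressed as % of maximal response.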

Mus musculus [13] = test: Inhibition of arginine vasopressin-induced scratching in icv dosed NMRI mouse administered 5 mins prior to arginine vasopressin challenge measured for 5 mins; type: functional, organism-based
How it was run: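 Mice received the compound i.c.v. at three doses or vehicle before centrally given AVP. AVP-induced scratching was scored and expressed as % of maximal response.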

Row | Structure (SMILES) | Ki (Vasopressin V1a receptor [1]; read-out: Ki) [µM] | Ki (Vasopressin V1a receptor [2]; read-out: Ki) [µM] | Kb (Vasopressin V1a receptor [3]) [µM] | solubility at 3 h [5] [µg/mL] | further results
1 | O=C(c1c[nH]c2cc(Cl)ccc12)N1CCC2(CC1)OCc1ccncc12 | 2.98 | 0.009 | 0.0042 | – | –
2 | CCOc1ccc2ccccc2c1C(=O)N1CCC(O)(Cc2ccccc2)CC1 | – | 2.83 | – | – | Ki (Vasopressin V1b receptor; read-out: Ki): 12 µM
3 | Cc1c(C(=O)N2CCC3(CC2)OCc2ccccc23)c2ccccc2n1Cc1ccccc1 | 0.21 | 0.002 | 0.0036 | < 1 | Ki (Oxytocin receptor; hek293): Not Active; logD at 24 h [4]: > 3; Ki (Vasopressin V2 receptor): 9.31 µM
4 | O=C(c1c[nH]c2cc(Cl)ccc12)N1CCC2(CC1)OCc1ncccc12 | 4.82 | 0.039 | 0.0078 | – | –
5 | CN1CCC[C@H]1Cn1cc(C(=O)N2CCC3(CC2)OCc2ccccc23)c2ccc(Cl)cc21 | 0.013 | 0.001 | 0.0005 | 140 (≈ 302 µM) | Kp [6]: 2; Ratio Ki (Homo sapiens [7]): 6070; Activity [8]: Not Active; Vd [9]: 2.6 L/kg; Ratio Ki (Homo sapiens [10]): 1980; clearance [11]: 67 mL/min/kg
6 | O=C(c1c[nH]c2cc(Cl)ccc12)N1CCC2(CC1)OCc1ccccc12 | 1.01 | 0.004 | 0.0029 | 4 (≈ 10.9 µM) | Ratio Ki (Homo sapiens [7]): > 6750; Ki (Oxytocin receptor; read-out: Ki): 7.52 µM; Activity [8]: Not Active; logD at 24 h [4]: 3.7; Ratio Ki (Homo sapiens [10]): 1880; Ki (Vasopressin V2 receptor): > 27 µM
7 | CN(C)C(=O)Cn1cc(C(=O)N2CCC3(CC2)OCc2ccccc23)c2ccc(Cl)cc21 | 0.014 | – | 0.0001 | 56 (≈ 124 µM) | Kp [6]: 0.05; Activity [8]: Active; Vd [9]: 1.2 L/kg; clearance [11]: 40 mL/min/kg
8 | O=C(c1c[nH]c2cc(Cl)ccc12)N1CCC(n2c(=O)[nH]c3ccccc32)CC1 | 2.39 | 0.008 | 0.014 | – | –
9 | CN(C)CCNC(=O)Cn1cc(C(=O)N2CCC3(CC2)OCc2ccccc23)c2ccc(Cl)cc21 | 0.177 | 0.002 | 0.0007 | > 650 | Kp [6]: 0.1; inhibition (Mus musculus [12]): Dose-dependent effect; Ratio Ki (Homo sapiens [7]): 11800; Activity [8]: Active; Vd [9]: 4.9 L/kg; Ratio Ki (Homo sapiens [10]): 5690; clearance [11]: 14 mL/min/kg
10 | CN1CCC(n2cc(C(=O)N3CCC4(CC3)OCc3ccccc34)c3ccc(Cl)cc32)CC1 | 0.011 | 0.004 | 0.0033 | 12 (≈ 25.9 µM) | Kp [6]: 1; Ratio Ki (Homo sapiens [7]): > 6750; Activity [8]: Not Active; Vd [9]: 7.2 L/kg; Ratio Ki (Homo sapiens [10]): 1200; clearance [11]: 52 mL/min/kg
11 | O=C(c1cccc2ccccc12)N1CCC(O)(Cc2ccccc2)CC1 | – | 6.62 | – | – | –
12 | O=C(c1c[nH]c2cc(Cl)ccc12)N1CCC2(CC1)c1ccccc1CS2(=O)=O | 5.89 | 0.024 | 0.011 | – | –
13 | Cc1c(C(=O)N2CCC(O)(Cc3ccccc3)CC2)c2ccccc2n1Cc1ccccc1 | – | 0.295 | – | – | –
14 | O=C(c1c[nH]c2cc(Cl)ccc12)N1CCC2(CC1)COc1ccccc12 | – | 0.016 | 0.072 | – | Ki (Vasopressin V1a receptor [1]; hek293): Not Active
15 | COc1ccccc1C(=O)N1CCC(O)(Cc2ccccc2)CC1 | – | – | – | – | Ki (Vasopressin V1a receptor [2]; hek293): Not Active
16 | O=C(c1c[nH]c2cc(Cl)ccc12)N1CCC2(CC1)OCc1cccnc12 | 1.02 | 0.005 | 0.0018 | – | –
17 | O=C(c1c[nH]c2cc(Cl)ccc12)N1CCC2(CC1)CNc1ccccc12 | 5.89 | – | 0.02 | – | –
18 | CCOc1ccc2ccccc2c1C(=O)N1CCC2(CC1)OCc1ccccc12 | – | 0.081 | – | – | Ki (Vasopressin V1b receptor): Not Active
19 | O=C(c1c[nH]c2cc(Cl)ccc12)N1CCC(c2ccccc2)CC1 | 1.49 | 0.023 | 0.043 | – | –
20 | O=C1OC2(CCN(C(=O)c3c[nH]c4cc(Cl)ccc34)CC2)c2ccccc21 | – | 0.005 | 0.005 | – | Ki (Vasopressin V1a receptor [1]; hek293): Not Active
21 | O=C(c1cn(C[C@@H]2CCCN2)c2cc(Cl)ccc12)N1CCC2(CC1)OCc1ccccc12 | 0.125 | 0.0014 | 0.0014 | 108 (≈ 240 µM) | Kp [6]: 0.05; Ratio Ki (Homo sapiens [7]): > 19300; Activity [8]: Active; Vd [9]: 6.8 L/kg; Ratio Ki (Homo sapiens [10]): 1510; clearance [11]: 32 mL/min/kg
22 | Cc1c(C(=O)N2CCC(O)(Cc3ccccc3)CC2)c2ccccc2n1C(=O)c1ccccc1 | – | 3.9 | – | – | –
23 | O=C1Nc2ccccc2C2(CCN(C(=O)c3c[nH]c4cc(Cl)ccc34)CC2)O1 | – | – | 0.038 | – | Ki (Vasopressin V1a receptor [1]; hek293): Not Active
24 | Cc1c(C(=O)N2CCC(O)(Cc3ccccc3)CC2)c2ccccc2n1S(=O)(=O)c1ccccc1 | – | 4.99 | – | – | –
25 | CN1CCN(C(=O)Cn2cc(C(=O)N3CCC4(CC3)OCc3ccccc34)c3ccc(Cl)cc32)CC1 | 0.041 | 0.001 | 0.0002 | 193 (≈ 381 µM) | Kp [6]: 0.07; inhibition (Mus musculus [13]): Dose-dependent effect; Ratio Ki (Homo sapiens [7]): > 60000; Vd [9]: 1.5 L/kg; Ratio Ki (Homo sapiens [10]): 9160; clearance [11]: 39 mL/min/kg
26 | O=C(c1c[nH]c2ccccc12)N1CCC2(CC1)OCc1ccccc12 | 6.62 | 0.032 | – | 17 (≈ 51.1 µM) | logD at 24 h [4]: > 3
27 | CN(C)CCn1cc(C(=O)N2CCC3(CC2)OCc2ccccc23)c2ccc(Cl)cc21 [RO-5028442] | 0.039 | – | 0.0026 | 205 (≈ 468 µM) | Kp [6]: 1.4; Ratio Ki (Homo sapiens [7]): > 30000; Activity [8]: Not Active; Vd [9]: 5.8 L/kg; Ratio Ki (Homo sapiens [10]): 9890; clearance [11]: 91 mL/min/kg
28 | O=C(c1c[nH]c2cc(Cl)ccc12)N1CCN(c2ccccc2Cl)CC1 | 1.97 | 0.118 | 0.193 | – | –
